Measurements reported in ChEMBL document CHEMBL1208778, “Synthesis and anti-cancer activity of chalcone linked imidazolones” (2010).
Active and inactive are the calls of the source. The rule behind the calls is not given here.

Legend:
[1] = Growth inhibition of human RPMI8266 cells; assay type: functional
How it was run: (§1)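 Five-dose testing was run within the NCI (Bethesda) in vitro Anticancer Screen Program on a panel of 53 human tumour cell lines from nine cancer types. Growth inhibition is reported as GI50.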

K562 = assay: Growth inhibition of human K562 cells; assay type: functional; how it was run: as §1
A549 = assay: Growth inhibition of human A549 cells; assay type: functional; how it was run: as §1
EKVX = assay: Growth inhibition of human EKVX cells; assay type: functional; how it was run: as §1
HOP-62 = assay: Growth inhibition of human HOP62 cells; assay type: functional; how it was run: as §1
HOP-92 = assay: Growth inhibition of human HOP92 cells; assay type: functional; how it was run: as §1
NCI-H226 = assay: Growth inhibition of human NCI-H226 cells; assay type: functional; how it was run: as §1
NCI-H23 = assay: Growth inhibition of human NCI-H23 cells; assay type: functional; how it was run: as §1
NCI-H322M = assay: Growth inhibition of human NCI-H322M cells; assay type: functional; how it was run: as §1
NCI-H460 = assay: Growth inhibition of human NCI-H460 cells; assay type: functional; how it was run: as §1
NCI-H522 = assay: Growth inhibition of human NCI-H522 cells; assay type: functional; how it was run: as §1
COLO 205 = assay: Growth inhibition of human COLO205 cells; assay type: functional; how it was run: as §1
HCC 2998 = assay: Growth inhibition of human HCC2998 cells; assay type: functional; how it was run: as §1
HCT-116 = assay: Growth inhibition of human HCT116 cells; assay type: functional; how it was run: as §1
HCT-15 = assay: Growth inhibition of human HCT15 cells; assay type: functional; how it was run: as §1
HT-29 = assay: Growth inhibition of human HT-29 cells; assay type: functional; how it was run: as §1
KM12 = assay: Growth inhibition of human KM12 cells; assay type: functional; how it was run: as §1
SW-620 = assay: Growth inhibition of human SW620 cells; assay type: functional
How it was run: (§2)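 Compounds that passed a preliminary screen were tested at five doses in the NCI (Bethesda) in vitro Anticancer Screen Program against a 53-line human tumour panel spanning leukemia, lung, colon, CNS, melanoma, ovarian, renal, prostate and breast. Growth inhibition is reported as GI50.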

SF-268 = assay: Growth inhibition of human SF268 cells; assay type: functional; how it was run: as §1
SF-295 = assay: Growth inhibition of human SF295 cells; assay type: functional; how it was run: as §1
SF-539 = assay: Growth inhibition of human SF539 cells; assay type: functional; how it was run: as §1
SNB-19 = assay: Growth inhibition of human SNB19 cells; assay type: functional; how it was run: as §2
SNB-75 = assay: Growth inhibition of human SNB75 cells; assay type: functional; how it was run: as §2
U-251 = assay: Growth inhibition of human U251 cells; assay type: functional; how it was run: as §2
A498 = assay: Growth inhibition of human A498 cells; assay type: functional; how it was run: as §1
786-0 = assay: Growth inhibition of human 786-0 cells; assay type: functional; how it was run: as §1
ACHN = assay: Growth inhibition of human ACHN cells; assay type: functional; how it was run: as §1
CAKI-1 = assay: Growth inhibition of human Caki1 cells; assay type: functional; how it was run: as §1
RXF 393 = assay: Growth inhibition of human RXF393 cells; assay type: functional; how it was run: as §1
SN12C = assay: Growth inhibition of human SN12C cells; assay type: functional; how it was run: as §2
TK-10 = assay: Growth inhibition of human TK10 cells; assay type: functional; how it was run: as §2
UO-31 = assay: Growth inhibition of human UO31 cells; assay type: functional; how it was run: as §2
PC-3 = assay: Growth inhibition of human PC3 cells; assay type: functional; how it was run: as §1
OVCAR-3 = assay: Growth inhibition of human OVCAR-3 cells; assay type: functional; how it was run: as §1
OVCAR-4 = assay: Growth inhibition of human OVCAR4 cells; assay type: functional; how it was run: as §1
OVCAR-5 = assay: Growth inhibition of human OVCAR5 cells; assay type: functional; how it was run: as §1
OVCAR-8 = assay: Growth inhibition of human OVCAR8 cells; assay type: functional; how it was run: as §1
NCI/ADR-RES = assay: Growth inhibition of human NCI/ADR-RES cells; assay type: functional; how it was run: as §1
SK-OV-3 = assay: Growth inhibition of human SKOV3 cells; assay type: functional; how it was run: as §2
MCF7 [2] = assay: Growth inhibition of human MCF7 cells; assay type: functional; how it was run: as §1
MDA-MB-231 = assay: Growth inhibition of human MDA-MB-231 cells; assay type: functional; how it was run: as §1
[3] = Growth inhibition of human Hs 578T cells; assay type: functional; how it was run: as §1
BT-549 = assay: Growth inhibition of human BT549 cells; assay type: functional; how it was run: as §1
T47D = assay: Growth inhibition of human T47D cells; assay type: functional; how it was run: as §2
LOX IMVI = assay: Growth inhibition of human LOXIMVI cells; assay type: functional; how it was run: as §1
Malme-3M = assay: Growth inhibition of human MALME-3M cells; assay type: functional; how it was run: as §1
M14 = assay: Growth inhibition of human M14 cells; assay type: functional; how it was run: as §1
MDA-MB-435 = assay: Growth inhibition of human MDA-MB-435 cells; assay type: functional; how it was run: as §1
SK-MEL-2 = assay: Growth inhibition of human SK-MEL-2 cells; assay type: functional; how it was run: as §1
SK-MEL-28 = assay: Growth inhibition of human SK-MEL-28 cells; assay type: functional; how it was run: as §1
SK-MEL-5 = assay: Growth inhibition of human SK-MEL-5 cells; assay type: functional; how it was run: as §1
UACC-257 = assay: Growth inhibition of human UACC257 cells; assay type: functional; how it was run: as §2
UACC-62 = assay: Growth inhibition of human UACC62 cells; assay type: functional; how it was run: as §2
MCF7 [4] = assay: Cell cycle arrest in human MCF7 cells assessed as accumulation at G0 phase at 10 uM after 24 hrs by FACS analysis; assay type: functional
How it was run: (§3)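 MCF-7 breast carcinoma cells were exposed to 10 µM test compound for 24 h, with DMSO as the vehicle control. Cell-cycle distribution was read by FACS as the percentage of cells in G0, G1, S and G2/M.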

MCF7 [5] = assay: Cell cycle arrest in human MCF7 cells assessed as accumulation at G1 phase at 10 uM after 24 hrs by FACS analysis; assay type: functional; how it was run: as §3
MCF7 [6] = assay: Cell cycle arrest in human MCF7 cells assessed as accumulation at S phase at 10 uM after 24 hrs by FACS analysis; assay type: functional; how it was run: as §3
MCF7 [7] = assay: Cell cycle arrest in human MCF7 cells assessed as accumulation at G2/M phase at 10 uM after 24 hrs by FACS analysis; assay type: functional; how it was run: as §3
MCF7 [8] = assay: Cell cycle arrest in human MCF7 cells assessed as accumulation at G0 phase at 30 uM after 24 hrs by FACS analysis; assay type: functional
How it was run: (§4)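 MCF-7 cells were treated at 30 µM for 24 h alongside a DMSO control. Fractions in G0, G1, S and G2/M phases were measured by FACS, and values are means of three experiments.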

MCF7 [9] = assay: Cell cycle arrest in human MCF7 cells assessed as accumulation at G1 phase at 30 uM after 24 hrs by FACS analysis; assay type: functional; how it was run: as §4
MCF7 [10] = assay: Cell cycle arrest in human MCF7 cells assessed as accumulation at S phase at 30 uM after 24 hrs by FACS analysis; assay type: functional; how it was run: as §4
MCF7 [11] = assay: Cell cycle arrest in human MCF7 cells assessed as accumulation at G2/M phase at 30 uM after 24 hrs by FACS analysis; assay type: functional; how it was run: as §4
MCF7 [12] = assay: Induction of apoptosis in human MCF7 cells assessed as decrease in procaspase 7 level at 30 uM after 24 hrs by Western blot analysis; assay type: functional, cell-based
How it was run: (§5)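 MCF-7 breast carcinoma cells were exposed to 30 µM compound for 24 h, with CA-4 as positive control. Cell lysates were then immunoblotted with antibodies to procaspase-7 and cleavage-specific PARP, using β-actin as loading control.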

MCF7 [13] = assay: Induction of apoptosis in human MCF7 cells assessed as […] in PARP cleavage at 30 uM after 24 hrs by Western blot analysis; assay type: functional, cell-based; how it was run: as §5

Structure (SMILES): COc1cc(/C=C/C(=O)c2cccc(-n3cc(-c4ccccc4)[nH]c3=O)c2)ccc1O
- GI50 [1]: 1670 nM
- GI50 (K562): 2040 nM
- GI50 (A549): 3850 nM
- GI50 (EKVX): 3900 nM
- GI50 (HOP-62): 1480 nM
- GI50 (HOP-92): 2270 nM
- GI50 (NCI-H226): 2600 nM
- GI50 (NCI-H23): 2020 nM
- GI50 (NCI-H322M): 3390 nM
- GI50 (NCI-H460): 1950 nM
- GI50 (NCI-H522): 2360 nM
- GI50 (COLO 205): 2210 nM
- GI50 (HCC 2998): 1510 nM
- GI50 (HCT-116): 1400 nM
- GI50 (HCT-15): 2730 nM
- GI50 (HT-29): 3770 nM
- GI50 (KM12): 1610 nM
- GI50 (SW-620): 2290 nM
- GI50 (SF-268): 2070 nM
- GI50 (SF-295): 3040 nM
- GI50 (SF-539): 1910 nM
- GI50 (SNB-19): 2960 nM
- GI50 (SNB-75): 3900 nM
- GI50 (U-251): 2110 nM
- GI50 (A498): 1680 nM
- GI50 (786-0): 1350 nM
- GI50 (ACHN): 2500 nM
- GI50 (CAKI-1): 2190 nM
- GI50 (RXF 393): 2270 nM
- GI50 (SN12C): 3310 nM
- GI50 (TK-10): 5290 nM
- GI50 (UO-31): 2180 nM
- GI50 (PC-3): 2520 nM
- GI50 (OVCAR-3): 2290 nM
- GI50 (OVCAR-4): 5190 nM
- GI50 (OVCAR-5): 2040 nM
- GI50 (OVCAR-8): 4110 nM
- GI50 (NCI/ADR-RES): 2920 nM
- GI50 (SK-OV-3): 3760 nM
- GI50 (MCF7 [2]): 1550 nM
- GI50 (MDA-MB-231): 3360 nM
- GI50 [3]: 4160 nM
- GI50 (BT-549): 2780 nM
- GI50 (T47D): 2700 nM
- GI50 (LOX IMVI): 1880 nM
- GI50 (Malme-3M): 2670 nM
- GI50 (M14): 2610 nM
- GI50 (MDA-MB-435): 2140 nM
- GI50 (SK-MEL-2): 3650 nM
- GI50 (SK-MEL-28): 1850 nM
- GI50 (SK-MEL-5): 1590 nM
- GI50 (UACC-257): 6810 nM
- GI50 (UACC-62): 2010 nM
- Activity (MCF7 [4]): 11.17%
- Activity (MCF7 [5]): 25.85%
- Activity (MCF7 [6]): 14.13%
- Activity (MCF7 [7]): 48.85%
- Activity (MCF7 [8]): 40.05%
- Activity (MCF7 [9]): 49.91%
- Activity (MCF7 [10]): 2.41%
- Activity (MCF7 [11]): 7.63%
- Activity (MCF7 [12]): Active
- Activity (MCF7 [13]): Active
